The source made the active and inactive calls. No cut-off for these calls is given here.
Experiments:
[1] = biological target: T1, Peptidyl-prolyl cis-trans isomerase A (Homo sapiens, UniProt P62937); assay: Inhibition of human cyclophilin A at 6 degC
How it was run: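 PPIase assay at 6 °C in 50 mM HEPES, 100 mM NaCl, using Suc-AAPF-pNA substrate (3 mM stock in THF with 480 mM LiCl). A390 was recorded for 20 s after about a 6 s mixing delay. Cis–trans rate constants came from nonlinear least-squares fits to an integrated first-order equation, and IC₅₀ was calculated from these.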

[2] = Cytotoxicity against human CEM cells; assay type: cell-based; conditions: CEM cells (CCRF-CEM), read-out: TC50 (the source's name)
[3] = biological target: Structural capsid protein (Human immunodeficiency virus 1) (UniProt Q76129); assay: Binding affinity to HIV1 capsid assessed as assembly rate per minute by ultraviolet spectrophotometry assay
Chain of Structural capsid protein (Human immunodeficiency virus 1) (Q76129 as listed by the source): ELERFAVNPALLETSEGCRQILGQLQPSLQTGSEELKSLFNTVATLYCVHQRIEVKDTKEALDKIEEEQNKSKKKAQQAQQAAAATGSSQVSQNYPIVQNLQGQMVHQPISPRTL
How it was run: (§1)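 Turbidity was read at 350 nm every 10 s after a short equilibration delay. Assembly rate (mOD/min) was taken from the initial slope of absorbance versus time.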

[4] = biological target: T1, Peptidyl-prolyl cis-trans isomerase A; assay: Binding affinity to human cyclophilin A by intrinsic tryptophan fluorescence titration assay
How it was run: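 CypA intrinsic tryptophan fluorescence titration in 20 mM Tris–HCl, 100 mM NaCl, pH 7.4, at 25 °C, with compounds from 10 mM DMSO stocks. Excitation was 280 nm and emission was read at 340 nm. Kd was obtained by fitting intensity against final compound concentration to F₀/F = 1 + Ka·C.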

[5] = Therapeutic index, TC50 for human CEM cells to EC50 for SIV; assay type: cell-based, CCRF-CEM
[6] = tested on: Simian immunodeficiency virus; assay: Antiviral activity against SIV in human CEM cells assessed as inhibition of virus-induced cytopathogenicity; assay type: functional, organism-based, CCRF-CEM; conditions: Simian immunodeficiency virus, CCRF-CEM; read-out: EC50
How it was run: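 SIV syncytium assay in CEM174 cells (2 × 10⁵ cells/ml) infected with 100 TCID₅₀ SIV per well alongside serial compound dilutions. Cultures were kept 5 days at 37 °C in humidified 5% CO₂, then giant-cell formation was scored microscopically. EC₅₀ is the concentration protecting cells from SIV cytopathogenicity by 50%.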

[7] = biological target: Protease (Human immunodeficiency virus 1) (UniProt Q9YQ12); assay: Inhibition of HIV1 protease
Chain of Protease (Human immunodeficiency virus 1) (Q9YQ12 as listed by the source): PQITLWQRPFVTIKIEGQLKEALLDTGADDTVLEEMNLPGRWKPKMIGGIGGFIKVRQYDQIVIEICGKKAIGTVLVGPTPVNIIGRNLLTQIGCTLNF
How it was run: (§2)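 HIV-1 protease was preincubated with inhibitor (DMSO) for 20 min at room temperature in 0.1 M MES, 0.2 M NaCl, 5 mM EDTA, pH 5.5. The reaction was started with substrate Lys-Ala-Arg-Val-Leu-Phe(NO₂)-Glu-Ala-Met, and hydrolysis was followed as the A280 decrease over 40 min. Inhibition ratio was taken from Ai/A₀, with and without inhibitor.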

[8] = biological target: Human immunodeficiency virus type 1 integrase (Human immunodeficiency virus 1) (UniProt Q7ZJM1); assay: Inhibition of HIV1 integrase at 20 uM; design: scale not given: the % may be the effect or the level left
Chain of Human immunodeficiency virus type 1 integrase (Human immunodeficiency virus 1) (Q7ZJM1 as listed by the source): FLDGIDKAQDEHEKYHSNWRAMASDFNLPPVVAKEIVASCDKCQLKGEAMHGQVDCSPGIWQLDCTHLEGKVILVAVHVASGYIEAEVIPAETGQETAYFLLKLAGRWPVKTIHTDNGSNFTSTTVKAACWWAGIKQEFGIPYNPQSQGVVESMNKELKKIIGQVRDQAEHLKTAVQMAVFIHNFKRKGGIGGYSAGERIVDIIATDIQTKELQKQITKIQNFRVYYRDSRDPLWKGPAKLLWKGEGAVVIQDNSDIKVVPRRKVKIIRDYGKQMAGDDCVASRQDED
How it was run: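 Recombinant HIV-1 integrase (E. coli) was preincubated with compound for 30 min. It was then incubated for 30 min at 37 °C on plate-immobilized donor duplex in Tris–HCl pH 7.8, 25 mM NaCl, 7.5 mM MgCl₂, 5 mM β-mercaptoethanol and BSA. Biotinylated target duplex was added for 1 h at 37 °C. Integration products were detected by pNPP phosphatase read-out at A405, and inhibition was taken as the decrease in final absorbance.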

[9] = biological target: Protease (Human immunodeficiency virus 1) (UniProt Q9YQ12); assay: Inhibition of HIV1 protease assessed as decrease in UV absorbance; conditions: concentration not given here; how it was run: as §2
[10] = biological target: Structural capsid protein (Human immunodeficiency virus 1) (UniProt Q76129); assay: Binding affinity to HIV1 capsid assessed as assembly rate per minute at 2:1 drug to protein ratio by ultraviolet spectrophotometry assay; how it was run: as §1
[11] = biological target: Structural capsid protein (Human immunodeficiency virus 1) (UniProt Q76129); assay: Binding affinity to HIV1 capsid assessed as assembly rate per minute at 1:1 drug to protein ratio by ultraviolet spectrophotometry assay; how it was run: as §1
[12] = biological target: Structural capsid protein (Human immunodeficiency virus 1) (UniProt Q76129); assay: Binding affinity to HIV1 capsid assessed as assembly rate per minute at 0.5:1 drug to protein ratio by ultraviolet spectrophotometry assay; how it was run: as §1

T1 sequence (P62937 whole entry): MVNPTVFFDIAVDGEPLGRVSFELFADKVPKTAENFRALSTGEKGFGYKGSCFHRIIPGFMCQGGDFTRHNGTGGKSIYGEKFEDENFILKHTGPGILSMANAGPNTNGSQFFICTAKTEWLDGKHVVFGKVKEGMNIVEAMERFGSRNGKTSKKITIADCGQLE

SMILES: Cc1ccc(NC(=S)Nc2ccc(S(=O)(=O)Nc3nccs3)cc2)cc1
- IC50 [1]: 0.45 µM
- CC50 [2]: 20.9 µM
- Activity (milli optical density/minute) [3]: 59
- Kd ([4]; read-out: Kd): 76.9 µM
- selectivity ratio [5]: 9
- EC50 [6]: 2.2 µM

SMILES: O=C1OCc2ccc(NC(=S)Nc3cccc(Br)c3)cc21
- Activity [7]: inactive
- CC50 [2]: 30.8 µM
- Activity (milli optical density/minute) [3]: 69.6
- Kd ([4]; read-out: Kd): 125 µM
- Activity [8]: < 20%
- selectivity ratio [5]: 7
- EC50 [6]: 4.6 µM

SMILES: O=C1OCc2ccc(NC(=S)Nc3ccc(F)cc3)cc21
- Activity [7]: inactive
- CC50 [2]: 83.7 µM
- Activity (milli optical density/minute) [3]: 55.7
- Kd ([4]; read-out: Kd): 227 µM
- Activity [8]: < 20%
- selectivity ratio [5]: 5
- EC50 [6]: 15.8 µM

SMILES: Cc1cccc(NC(=S)Nc2ccc3c(c2)C(=O)OC3)c1
- Activity [7]: inactive
- CC50 [2]: 16 µM
- Activity (milli optical density/minute) [3]: 64.6
- Kd ([4]; read-out: Kd): 141 µM
- Activity [8]: < 20%
- selectivity ratio [5]: 1
- EC50 [6]: 11.6 µM

SMILES: Cc1cc(NS(=O)(=O)c2ccc(NC(=S)Nc3ccc(C)c(Cl)c3)cc2)no1
- IC50 [1]: 0.65 µM
- CC50 [2]: 74.4 µM
- Activity (milli optical density/minute) [3]: 36.4
- Kd ([4]; read-out: Kd): 55.8 µM
- inhibition [9]: < 5%
- selectivity ratio [5]: 127
- EC50 [6]: 0.6 µM

SMILES: Cc1ccc(NC(=S)Nc2ccc(S(=O)(=O)Nc3cc(C)on3)cc2)cc1
- CC50 [2]: 41.4 µM
- Activity (milli optical density/minute) [3]: 45.9
- Kd ([4]; read-out: Kd): 119 µM
- selectivity ratio [5]: 4
- EC50 [6]: 9.6 µM

SMILES: Cc1ccc(NC(=S)Nc2ccc3c(c2)C(=O)OC3)cc1Cl
- Activity [7]: inactive
- IC50 [1]: 0.59 µM
- CC50 [2]: 18.7 µM
- Activity (milli optical density/minute) [3]: 19.6
- Kd ([4]; read-out: Kd): 96.6 µM
- Activity [8]: < 20%
- selectivity ratio [5]: 4
- EC50 [6]: 4.6 µM

SMILES: COc1ccc(NC(=S)Nc2ccc3ccccc3c2)cc1
- Activity [7]: inactive
- CC50 [2]: 16.1 µM
- Activity (milli optical density/minute) [3]: 66.7
- Kd ([4]; read-out: Kd): 124 µM
- Activity [8]: < 20%
- selectivity ratio [5]: 7
- EC50 [6]: 2.3 µM

SMILES: O=C1OCc2ccc(NC(=S)Nc3cccc(Cl)c3)cc21
- Activity [7]: inactive
- CC50 [2]: 86 µM
- Activity (milli optical density/minute) [3]: 49.2
- Kd ([4]; read-out: Kd): 133 µM
- Activity [8]: < 20%
- inhibition [9]: < 5%
- selectivity ratio [5]: 20
- EC50 [6]: 4.2 µM

SMILES: O=C1OCc2ccc(NC(=S)Nc3cccc(F)c3)cc21
- Activity [7]: inactive
- CC50 [2]: 60.2 µM
- Activity (milli optical density/minute) [3]: 78.6
- Kd ([4]; read-out: Kd): 140 µM
- Activity [8]: < 20%
- selectivity ratio [5]: 10
- EC50 [6]: 6.3 µM

SMILES: Cc1cc(NS(=O)(=O)c2ccc(NC(=S)Nc3cccc(Br)c3)cc2)no1
- IC50 [1]: 0.45 µM
- CC50 [2]: 58.7 µM
- Activity (milli optical density/minute) [3]: 31.2
- Kd ([4]; read-out: Kd): 88.6 µM
- selectivity ratio [5]: 66
- EC50 [6]: 0.9 µM

SMILES: O=C1OCc2ccc(NC(=S)Nc3cc(F)cc(F)c3)cc21
- Activity [7]: inactive
- CC50 [2]: 69.1 µM
- Activity (milli optical density/minute) [3]: 63.6
- Kd ([4]; read-out: Kd): 513 µM
- Activity [8]: < 20%
- selectivity ratio [5]: 11
- EC50 [6]: 6.1 µM

SMILES: Cc1ccccc1NC(=S)Nc1ccc2c(c1)C(=O)OC2
- Activity [7]: inactive
- CC50 [2]: 46.9 µM
- Activity (milli optical density/minute) [3]: 65.7
- Kd [4]: Not Active
- Activity [8]: < 20%
- selectivity ratio [5]: 17
- EC50 [6]: 2.8 µM

SMILES: COc1ccc(NS(=O)(=O)c2ccc(NC(=S)Nc3ccc(Cl)cc3)cc2)cc1
- CC50 [2]: 77.5 µM
- Activity (milli optical density/minute) [3]: 26.3
- Kd ([4]; read-out: Kd): 60.8 µM
- selectivity ratio [5]: 19
- EC50 [6]: 4.1 µM

SMILES: O=S(=O)(Nc1nccs1)c1ccc(NC(=S)Nc2ccc(Cl)cc2)cc1
- Activity [7]: inactive
- IC50 [1]: 0.13 µM
- CC50 [2]: 19.1 µM
- Activity (milli optical density/minute) [3]: 52.5
- Kd ([4]; read-out: Kd): 51 µM
- Activity [8]: < 20%
- selectivity ratio [5]: 3
- EC50 [6]: 5.7 µM

SMILES: Cc1cc(NS(=O)(=O)c2ccc(NC(=S)Nc3ccc(Cl)cc3)cc2)no1
- IC50 [1]: 0.69 µM
- CC50 [2]: 37.8 µM
- Activity (milli optical density/minute) [3]: 29
- Kd ([4]; read-out: Kd): 107 µM
- Activity (milli optical density/minute) [10]: 19.4
- Activity (milli optical density/minute) [11]: 42
- Activity (milli optical density/minute) [12]: 52.2
- selectivity ratio [5]: 9
- EC50 [6]: 4.1 µM
